Measured values reported in PubChem BioAssay AID463104 (Sanford-Burnham Center for Chemical Genomics, 2010).
The campaign covered roughly 330,000 compounds. About 1,100 (0.33%) were called active.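 How the source made its calls: active means versus positive control, 20 µM dose yields 30% or more activation; inactive means the rest.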 The full list was thinned out, with actives kept by preference.

Assay: activators of adaptive XBP1 UPR arm, primary screen, cell-based, CHO-XBP1 luciferase reporter, luminescence, uHTS (AID 463104);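 further: 100% = tunicamycin at 10 µg/mL and 0% = DMSO only wells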
Settings: IRE1-XBP1 UPR activation, at 20 µM, stronger effect = higher value, percent of tunicamycin response, DMSO as zero
Method in brief: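 Assay system: IRE1-XBP1 luciferase reporter CHO line. Input: 1000 cells/well. Buffer or medium: F12 with 10% serum. Doses: 20 µM, 1% DMSO. Times: overnight seeding at 37 °C, 6 h compound treatment at 37 °C. Technique: Steady-Glo luciferase glow luminescence, 10 min after reagent addition.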

| SMILES | activation |
| --- | --- |
| COc1ccc(S(=O)(=O)N(CC(=O)N/N=C/c2ccccc2C(=O)O)c2ccccc2OC)cc1 | -1.28% (inactive) |
| Cc1ccc(S/C(=N\S(=O)(=O)c2ccc(Cl)cc2)c2ccccc2)cc1 | 43.5% (active) |
| CCN1C(=O)N[C@@H](c2ccccc2)[C@H](C(C)=O)[C@H]1C | 34.5% (active) |
| Cc1ccc(C)c(NC(=O)c2ccc3nccnc3c2)c1 | 0.85% (inactive) |
| Cc1ccc(OCC(=O)Nc2ccc(C(=O)O)cc2NC(=O)COc2ccc(C)c(C)c2)cc1C | -6.86% (inactive) |
| Cc1ccc(C)c(N2CCN(C(=O)CCCCCn3c(=S)[nH]c4ccc(N5CCOCC5)cc4c3=O)CC2)c1 | -5.18% (inactive) |
| Cc1ccc(-c2nnc(-c3ccc(NC(=O)c4cccs4)cc3)o2)cc1 | 198% (active) |
| OCCC1CN(Cc2ccccc2-c2ccco2)CCN1Cc1ccsc1 (stereo not drawn) | -1.57% (inactive) |
| CC(=O)Nc1ccc(Nc2nc3c(S(=O)(=O)c4ccc(C)c(C)c4)nnn3c3ccccc23)cc1 | 3.91% (inactive) |
| Cc1ccc(-n2c(O)c(C=Nc3ccc(S(=O)(=O)Nc4ncccn4)cc3)c3ccccc3c2=O)cc1C | -1.86% (inactive) |
| Cc1ccc(Nc2nc(N)nc(CN3CCN(Cc4ccccc4)CC3)n2)cc1Cl | 3.65% (inactive) |
| COc1ccc(C(=O)COC(=O)COc2ccc(C)c(C)c2)cc1 | 0.09% (inactive) |
| O=C(COc1ncnc2ccccc12)NC(=O)NCc1ccccc1 | -0.7% (inactive) |
| CCOC(=O)/C=C/CN(C(=O)OC(C)(C)C)S(=O)(=O)N1CC=CC1 | -0.55% (inactive) |
| COC(=O)c1c(NC(=O)CN2CCN(S(=O)(=O)c3ccccc3[N+](=O)[O-])CC2)sc2c1CCC(C)C2 (stereo not drawn) | -0.95% (inactive) |
| COc1ccccc1N(CC(=O)N/N=C(\C)c1ccccc1O)S(=O)(=O)c1ccc(C)cc1 | -4.87% (inactive) |
| CN1CCN(CCCNC(=O)c2ccc(/C=C3\Oc4ccccc4N(Cc4ccc(Cl)cc4)C3=O)cc2)CC1 | 13.7% (inactive) |
| COc1ccc2sc(N(CCCN(C)C)C(=O)c3ccc(S(=O)(=O)N(C)C4CCCCC4)cc3)nc2c1 | 1.32% (inactive) |
| O=C(COC(=O)c1ccccn1)Nc1cccc2ccccc12 | -3.78% (inactive) |

| SMILES | activation |
| --- | --- |
| COc1ccc(C)cc1N(C)C(=O)c1coc(=O)c2ccccc12 | 2.41% (inactive) |
| COc1ccc(-c2nc3ccccc3n2CCC(C)C)cc1OC | -2.77% (inactive) |
| N#CC(=C1CCCC1)c1nc(-c2ccc(Cl)cc2)cs1 | -2.04% (inactive) |
| CCCN1CCn2c3c(c4cc(Br)ccc42)CCCC31 (stereo not drawn) | -0.93% (inactive) |
| O=C(Nc1ccc2nc3n(c(=O)c2c1)CCCC3)c1ccc(Cl)nc1 | 2.35% (inactive) |
| Cc1cc(NC(=O)COc2ccccc2C#N)no1 | 6.89% (inactive) |
| Cc1ccc(SC(CC(=O)c2ccc(C(C)(C)C)cc2)C(=O)O)cc1 (stereo not drawn) | 0.27% (inactive) |
| CC1CCCCC12NC(=O)N(CC(=O)N1CCN(c3ccccc3)CC1)C2=O (stereo not drawn) | -1.08% (inactive) |
| CCOc1ccc(S(=O)(=O)Nc2cccc(C(=O)NCC3(N4CCCCC4)CCCCC3)c2)cc1 | 66.6% (active) |
| CCC1CCC/C1=N\NC(=O)c1ccc(Cl)cc1 (stereo not drawn) | 2.16% (inactive) |
| Cc1ccc(-n2ncc3c2CC(C)(C)CC3NC(=O)CCc2cnn(C)c2)cc1 (stereo not drawn) | -4.76% (inactive) |
| CN(c1cccc(NC(=O)Nc2ccc(Cl)cc2)c1)S(C)(=O)=O | 33.6% (active) |
| C=CC[C@@H](CC(=O)N[C@H](CO)Cc1ccccc1)C(=O)N[C@H](C)COC(=O)[C@@H](CC=C)Cc1ccc(F)cc1 | -2.99% (inactive) |
| CCn1c2ccccc2c2cc(NC(=S)N3CCOCC3)ccc21 | -1.32% (inactive) |
| CCCCCCCCCCOC(=O)Cn1c(COc2ccc(C)cc2)[n+](C)c2ccccc21 | 41.7% (active) |
| COCCNC(=O)c1ccc(Cn2c(SCC(=O)NCC3CCCO3)nc3ccc(Br)cc3c2=O)cc1 (stereo not drawn) | -6.18% (inactive) |
| Cc1nc2cc(NC(=O)CSc3nc4c(C)cccc4cc3C#N)ccc2s1 | 30.2% (active) |
| O=C(O)CCC(=O)NCc1ccc(C(=O)O)cc1 | -0.32% (inactive) |
| CCOC(=O)C1=C(O)/C(=C/c2ccc(OCC(=O)Nc3ccc(C)cc3)cc2)N=C1C | 51.4% (active) |
